From ChEMBL document CHEMBL1146236, “Antineoplastic agents. 560. Isolation and structure of kitastatin 1 from an Alaskan Kitasatospora sp” (2007) come the findings set out here.

Usually MIC stands for the lowest concentration found to suppress growth. A low value points to greater potency. In general, GI50 refers to the concentration giving 50% growth inhibition.

≈ marks a conversion by molar mass, not a printed value. Some results are limits rather than exact numbers.

The test system of one test is Micrococcus luteus. Nature of the test: Antibacterial activity against Micrococcus luteus Presque Isle 456. The test is classed as functional. The gist of the method: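 Broth microdilution susceptibility test per NCCLS standards, strain Presque Isle 456. Compound reconstituted in sterile DMSO, diluted in the appropriate medium immediately before testing. MIC taken as the lowest concentration giving complete inhibition of visible growth (optically clear).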

Another test has as its system BXPC-3. Nature of the test: Growth inhibition of human BXPC3 cells after 48 hrs by sulforhodamine B assay. The test is classed as functional. The note with it: BXPC-3, 48 h. The gist of the method:
(§1)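 Cells in 5% fetal bovine serum/RPMI1640 were seeded and preincubated 24 h, then exposed to serial compound dilutions for 48 h. Plates were TCA-fixed, stained with sulforhodamine B and read by microplate reader. ED50 (concentration giving 50% reduction in net protein increase) was calculated from optical density data.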
(In general: The SRB assay estimates cell density from bound dye.)

A further test concerns MCF7. Nature of the test: Growth inhibition of human MCF7 cells after 48 hrs by sulforhodamine B assay. The test is classed as functional. Conditions: MCF7, 48 h. The gist of the method: as §1
The test system of a further test is SF-268. Nature of the test: Growth inhibition of human SF268 cells after 48 hrs by sulforhodamine B assay. Format: functional. The note with it: SF-268, 48 h. The gist of the method:
as §1

Another test has as its system NCI-H460. Nature of the test: Growth inhibition of human NCI-H460 cells after 48 hrs by sulforhodamine B assay. The test is classed as functional. Conditions: NCI-H460, 48 h. The gist of the method:
as §1

For another test, the system named is KM-20L2. Nature of the test: Growth inhibition of human KM20L2 cells after 48 hrs by sulforhodamine B assay. Format: functional. The note with it: KM-20L2, 48 h. The gist of the method: as §1
Another test relates to DU-145. Nature of the test: Growth inhibition of human DU145 cells after 48 hrs by sulforhodamine B assay. The test is classed as functional. The note with it: DU-145, 48 h. The gist of the method:
as §1

The test system of a further test is P388. Nature of the test: Growth inhibition of mouse P388 cells after 48 hrs by Coulter particle counting. Conditions: P388, 48 h, read-out: ED50 (the source's name).
The test system of the next test is Cryptococcus neoformans. Nature of the test: Antifungal activity against Cryptococcus neoformans ATCC 90112. Format: functional. The gist of the method: (§2)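 Broth microdilution susceptibility testing, following NCCLS reference methods (M7-A5 for bacteria, M27-A2 for yeasts). Compounds reconstituted in sterile DMSO and diluted in the appropriate medium just before testing. MIC was the lowest concentration giving complete inhibition of visible growth (optically clear).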

Another test relates to Enterococcus faecalis. Nature of the test: Antibacterial activity against Enterococcus faecalis ATCC 29212. Format: functional. The gist of the method:
as §2

On to `CCC(C)[C@@H]1OC(=O)[C@H](C)OC(=O)[C@@H](NC(=O)c2cccc(NC=O)c2O)[C@@H](C)OC(=O)[C@H](C(C)C)OC(=O)C(C)(C)C(=O)[C@H](CC(C)C)NC1=O` (stereo not given in full), for which the minimum inhibitory concentration (MIC) against Micrococcus luteus was 64000 ng/mL (≈ 87200 nM). Also, the concentration for 50% growth inhibition (GI50) with BXPC-3 was 1200 ng/mL (≈ 1640 nM); in the test with MCF7, 0.64 ng/mL (≈ 0.872 nM); with SF-268, 16 ng/mL (≈ 21.8 nM); in the test with NCI-H460, 0.63 ng/mL (≈ 0.859 nM); with KM-20L2 it was 0.58 ng/mL (≈ 0.79 nM); with DU-145, less than 0.1 ng/mL. For the same compound, in the test on P388, the EC50 was 33 ng/mL (≈ 45 nM).
Take `CCC(C)[C@@H]1OC(=O)[C@H](C)OC(=O)[C@@H](NC(=O)c2cccc(N)c2O)[C@@H](C)OC(=O)[C@H](CC(C)C)OC(=O)C(C)(C)C(=O)[C@H](CC(C)C)NC1=O` (stereo not given in full) [KITASTATIN]: the minimal inhibitory concentration (MIC) against Cryptococcus neoformans and against Enterococcus faecalis was 64000 ng/mL (≈ 88900 nM) in each case. For the same compound, the GI50 was 6.6 ng/mL (≈ 9.17 nM) in the test with BXPC-3; 4 ng/mL (≈ 5.56 nM) with MCF7; 3.5 ng/mL (≈ 4.86 nM) in the test with SF-268; less than 1 ng/mL with NCI-H460; 2.4 ng/mL (≈ 3.33 nM) in the test on KM-20L2; 2.6 ng/mL (≈ 3.61 nM) in the test on DU-145. Further, in the test with P388, the EC50 was found to be 45 ng/mL (≈ 62.5 nM).
With `CCC(C)[C@@H]1OC(=O)[C@H](C)OC(=O)[C@@H](NC(=O)c2cccc(NC=O)c2O)[C@@H](C)OC(=O)[C@H](CC(C)C)OC(=O)C(C)(C)C(=O)[C@H](CC(C)C)NC1=O` (stereo not given in full) [RESPIRANTIN], the MIC with Cryptococcus neoformans amounted to 2000 ng/mL (≈ 2670 nM). The GI50 in the test on BXPC-3 was found to be 470 ng/mL (≈ 628 nM); with MCF7 it was 0.6 ng/mL (≈ 0.802 nM); in the test on SF-268 it was 1.6 ng/mL (≈ 2.14 nM); with NCI-H460, 0.6 ng/mL (≈ 0.802 nM); in the test with KM-20L2, 0.6 ng/mL (≈ 0.802 nM); in the test on DU-145, 0.18 ng/mL (≈ 0.241 nM). The EC50 in the test with P388 was determined as 3.7 ng/mL (≈ 4.95 nM).
